# Experimental data: article PMC3226999 (Food chemistry, 2012)
# Entries after “also recorded” stand apart in the source; their conditions may differ.
# What was measured:
# [1] = system: caspase-3 and −7 activity in MDA-MB-231 cells; assay: Caspase-Glo 3/7 luminometric assay in cells; format: cell-based, human; conditions: for reduction of staurosporine-induced caspase-3/−7 activity: 1 μM staurosporine plus flavonoid 200, 100, 25 μM, 24 h (Figure 3B); for caspase-3 or −7 activity in treated cells versus DMSO control: 200 μM flavonoid or 1 μM staurosporine, 24 h (Figure 3A)
# Outline: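 MDA-MB-231 cells were grown in high-glucose DMEM with 10% BGS at 37 °C and 5% CO2. They were seeded at 0.5 × 10^4 cells/well, then treated after 24 h with test compound and/or staurosporine for 24 h. Alternatively, medium was replaced with 200 μM compound plus 1 μM staurosporine just before assay. Caspase-3/7 activity was read by Caspase-Glo 3/7 luminescence as fold activation over DMSO-treated cells (n=3, standard error of margin, t-test).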
# [2] = system: purified recombinant caspase-1, −3, and −7; assay: Preliminary survey of inhibition of purified recombinant activated caspases; format: biochemical; conditions: for inhibition of purified caspase-1, −3, or −7 activity: 200 μM, 100 μM, 50 μM flavonoid (Figure 4); for caspase specificity: among caspase-1, −3, −7
# recombinant caspase-3 = molecular target: T1, recombinant caspase-3 (Homo sapiens, UniProt P42574); format: biochemical
# T1 sequence (P42574 29-175 limits assumed): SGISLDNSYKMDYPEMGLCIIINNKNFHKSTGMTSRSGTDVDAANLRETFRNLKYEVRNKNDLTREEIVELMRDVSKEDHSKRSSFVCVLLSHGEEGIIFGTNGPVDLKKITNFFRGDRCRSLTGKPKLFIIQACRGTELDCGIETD
# T1 sequence (P42574 176-277 limits assumed): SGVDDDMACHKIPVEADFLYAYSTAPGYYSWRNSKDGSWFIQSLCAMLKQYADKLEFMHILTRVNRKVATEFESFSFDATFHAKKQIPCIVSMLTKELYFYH
SMILES,reduction of staurosporine-induced caspase-3/−7 activity [1],caspase-3 or −7 activity in treated cells versus DMSO control [1],"inhibition of purified caspase-1, −3, or −7 activity [2]",IC50 (recombinant caspase-3) [µM],"type of caspase inhibition ([2]; Lineweaver-Burk plots, caspase-1, −3, −7)",caspase specificity [2]
"O=c1cc(-c2ccc(O)cc2)oc2cc(O)cc(O)c12 [Apigenin, apigenin]",reduction in activity was dose dependent,decrease in caspase-3 or −7 activity,did not exhibit strong dose-dependent inhibition,,,
"O.Oc1cc(O)c2c(c1)O[C@H](c1ccc(O)c(O)c1)[C@@H](O)C2 [Catechin, catechin]",,,did not exhibit strong dose-dependent inhibition,,,
"O=c1cc(-c2ccccc2)oc2cc(O)cc(O)c12 [Chrysin, chrysin]",,,did not exhibit strong dose-dependent inhibition,,,
"O=c1c(-c2ccc(O)cc2)coc2cc(O)ccc12 [Daidzein, daidzein]",,,did not exhibit strong dose-dependent inhibition; also recorded: unable to inhibit caspase activity,,,
"O=c1c(-c2ccc(O)cc2)coc2cc(O)cc(O)c12 [Genistein, genistein]",,,unable to inhibit caspase activity,,,
"O=c1c(O)c(-c2ccc(O)cc2)oc2cc(O)cc(O)c12 [Kaempferol, kaempferol]",reduction in activity was dose dependent,decrease in caspase-3 or −7 activity,"significant, dose-dependent inhibition",,,
"O=c1cc(-c2ccc(O)c(O)c2)oc2cc(O)cc(O)c12 [Luteolin, luteolin]",reduction in activity was dose dependent,decrease in caspase-3 or −7 activity,"significant, dose-dependent inhibition",,,
"O=c1c(O)c(-c2cc(O)c(O)c(O)c2)oc2cc(O)cc(O)c12 [Myricetin, myricetin]",able to reduce the staurosporine-induced activity,,"significant, dose-dependent inhibition; also recorded: one of the more potent inhibitors",25,competitive,specificity for caspase-1
"O=C1C[C@@H](c2ccc(O)cc2)Oc2cc(O)cc(O)c21 [Narigenin, naringenin]",,,did not exhibit strong dose-dependent inhibition,,,
"O=c1c(O)c(-c2ccc(O)c(O)c2)oc2cc(O)cc(O)c12 [Quercetin, quercetin]",able to reduce the staurosporine-induced activity,increase caspase-3 or −7 activity only slightly,"significant, dose-dependent inhibition",,,specificity for caspase-3
"CN[C@@H]1C[C@H]2O[C@@](C)([C@@H]1OC)n1c3ccccc3c3c4c(c5c6ccccc6n2c5c31)C(=O)NC4 [Staurosporine, staurosporine, reference compound]",,very strong caspase-3 or −7 activation,,,,
